Source: PubChem
Shown are actives, neighbours in structure and some others; about 3.1% of the full set was active somewhere.
hERG rescue: hERG rescue from dofetilide block, primary screen, cell-based, CHO-hERG, FluxOR thallium flux, dofetilide IC70. AID 1511, 2009. Voltage-gated inwardly rectifying potassium channel KCNH2 (Homo sapiens), Q12809. dofetilide IC70 present. activation (rescue from dofetilide block), less the hit threshold, % at 10 µM. 0.51% of 310,000 active;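 active means activation above the mean of controls blocked by dofetilide plus 5 SD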;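 further: thallium influx through hERG after potassium depolarization seen as dye fluorescence rise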
KCNQ1 inh: inhibitors of human KCNQ1 channel, primary screen, cell-based, thallium flux, high-throughput | CHO-K1 KCNQ1, FluxOR thallium flux fluorescence; active compounds read high | B-score at 10 µM | 1.3% of 310,000 active | AID 2642, 2010;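 active means compounds whose thallium flux B-score, printed positive for inhibition, exceeds three library SD while starting fluorescence stays within three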;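 further: channel opened by potassium depolarization with thallium stimulus after 20 min compound exposure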
KCNQ1 act: potentiators or activators of KCNQ1 channel, primary screen, cell-based, thallium flux, high-throughput; Potassium voltage-gated channel subfamily KQT member 1 (Homo sapiens), P51787; CHO-K1 KCNQ1, thallium flux FluxOR fluorescence; active compounds read high; B-score at 10 µM; 0.35% of 310,000 active;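 active means fluorescence ratio B-score, a plate-corrected score, at least three library SD, with initial intensity B-score within 5 SD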
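System: Stable KCNQ1 CHO-K1 line | Incubation: 90 min dye loading and 20 min compound exposure, both at room temperature | Measure: Ratio B score | Medium: Assay buffer for compound exposure, DMSO matched across wells | Compound dosing: Single-concentration screen | Probe or stimulus: K+/Tl+ depolarizing stimulus | Measured by: Kinetic FluxOR fluorescence, 10 s baseline plus 110 s post-stimulus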
KCNK9 block: KCNK9 potassium channel inhibitors, primary screen, HEK293 cells, thallium flux; Potassium channel subfamily K member 9 (Homo sapiens), Q9NPC2; FluxOR thallium flux fluorescence; active compounds read low; B-score at 10 µM; 1.2% of 310,000 active; AID 488922, 2010;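 active means ratio B-score over 3 SD below the library mean, with starting fluorescence within 5 SD of its mean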;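 further: negative B-score means less thallium flux so channel inhibition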
KCNK3 inh: human KCNK3 channel inhibitors, primary screen, CHO cells, FluxOR thallium flux, B-score; FluxOR fluorescence; active compounds read low; B-score at 10 µM; 0.84% of 340,000 active; AID 602410, 2012;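 active means B-score under library mean minus 4 SD, starting fluorescence ratio at most library mean plus 5 SD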;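 further: more negative B-score means stronger inhibition of thallium flux through KCNK3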
Target sequence (O14649 whole entry, looked up): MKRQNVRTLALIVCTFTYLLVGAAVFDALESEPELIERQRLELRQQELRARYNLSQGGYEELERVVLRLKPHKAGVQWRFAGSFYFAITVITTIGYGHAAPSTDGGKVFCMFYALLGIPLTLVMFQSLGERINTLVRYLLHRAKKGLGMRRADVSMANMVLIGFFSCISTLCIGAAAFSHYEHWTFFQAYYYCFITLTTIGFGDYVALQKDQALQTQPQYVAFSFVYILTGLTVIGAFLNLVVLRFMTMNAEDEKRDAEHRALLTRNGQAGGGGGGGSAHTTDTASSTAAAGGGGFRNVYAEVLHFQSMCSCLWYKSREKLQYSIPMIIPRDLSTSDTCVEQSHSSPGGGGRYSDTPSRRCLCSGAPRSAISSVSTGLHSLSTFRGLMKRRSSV
KCNK9 inh conf: KCNK9 potassium channel inhibitors, confirmation, HEK293 cells, thallium flux, duplicate; inhibition, % at 10 µM; 43% of 4,900 active; shares compounds with KCNK9 block; FluxOR thallium flux fluorescence;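 active means thallium signal inhibited by more than 5 SD of the compound-free buffer control wells, on both duplicate plates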;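 further: 0% = assay buffer control wells without compound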
Kir2-1 spec: mouse Kir2.1 channel inhibition, confirmation, selectivity assay for KCNK9 modulator project, cell-based, HEK293, thallium flux. 4% of 4,900 active. AID 492993, 2010. inhibition, % at 10 µM. shares compounds with KCNK9 block. Kir2.1 cells, FluxOR thallium flux fluorescence;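 active means thallium signal drop more than 5 SD beyond the mean of the no-compound control wells, seen in both duplicate plates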;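 further: signal is fluorescence rise after thallium addition divided by baseline fluorescence; plate controls were assay buffer only for no effect and full block by chlorpromazine control for full effect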
HEK293 Tl ctr: thallium flux in non-induced HEK293 cells, confirmation, counter-screen for KCNK9 inhibitor project, cell-based, second counter screen, non-induced KCNK9-HEK293; shares compounds with KCNK9 block; FluxOR thallium flux; inhibition, % at 10 µM; 40% of 4,900 active;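 active means thallium signal drop beyond 5 SD of the untreated control mean, on both duplicate plates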;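 further: plate controls were buffer only IC0 wells for no effect and SID17386958 at its maximal inhibitory level for full effect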
Active calls of the source: *.

What do the screens show for `Cc1sc2ncnc(NCC(c3ccccc3)N(C)C)c2c1C` (stereo not given)?
hERG rescue: -8; KCNQ1 inh: inactive; KCNQ1 act: inactive; KCNK9 block: inactive; KCNK3 inh: inactive

What do the screens show for `Cc1ccc(C(=O)CC(=O)c2ccc(C(C)(C)C)cc2)cc1`?
hERG rescue: -12; KCNQ1 inh: inactive; KCNQ1 act: inactive; KCNK9 block: inactive; KCNK3 inh: inactive

How did COc1cc(C2C3=C(COC3=O)Oc3cc4c(cc32)OCO4)cc(OC)c1OC(C)=O (stereo not given) do in these assays?
KCNK3 inh: inactive

What do the screens show for `O=C(Cc1ccccc1F)OCN1C(=O)c2ccccc2C1=O`?
hERG rescue: -13; KCNQ1 inh: inactive; KCNQ1 act: inactive; KCNK9 block: inactive; KCNK3 inh: inactive

Results for COc1ccc(Cl)cc1NC(=O)C(C)N(C)Cc1cccc(Cl)c1Cl (stereo not given) ?
hERG rescue: -8; KCNQ1 inh: inactive; KCNQ1 act: inactive; KCNK9 block: -13*; KCNK3 inh: inactive; KCNK9 inh conf: 76%*; Kir2-1 spec: inactive; HEK293 Tl ctr: 52%*

Results for Oc1ccc(N=Nc2ccc3c(c2)OCCO3)c2cccnc12 ?
hERG rescue: -10; KCNQ1 inh: inactive; KCNQ1 act: 55*; KCNK9 block: inactive; KCNK3 inh: inactive; KCNK9 inh conf: inactive; Kir2-1 spec: inactive; HEK293 Tl ctr: inactive

How did COc1ccccc1NC(=O)CN(c1ccc(C23CC4CC(CC(C4)C2)C3)cc1)S(C)(=O)=O do in these assays?
hERG rescue: -11; KCNQ1 inh: inactive; KCNQ1 act: inactive; KCNK9 block: inactive; KCNK3 inh: inactive; KCNK9 inh conf: inactive; Kir2-1 spec: inactive; HEK293 Tl ctr: inactive

Results for Cc1sc2nc(CSc3ccccc3)nc(N3CCOCC3)c2c1C ?
hERG rescue: -12; KCNQ1 inh: inactive; KCNQ1 act: inactive; KCNK9 block: inactive; KCNK3 inh: inactive; KCNK9 inh conf: inactive; Kir2-1 spec: inactive; HEK293 Tl ctr: 32%*

Results for COc1ccc(/C(=N/Nc2ncnc3ccccc23)C(=O)O)cc1 ?
hERG rescue: -6; KCNQ1 inh: inactive; KCNQ1 act: inactive; KCNK9 block: inactive; KCNK3 inh: inactive

What do the screens show for `Nc1nc(C23CC4CCC(CC(C4)C2)C3)cs1`?
hERG rescue: -10; KCNQ1 inh: inactive; KCNQ1 act: inactive; KCNK9 block: inactive; KCNK3 inh: inactive

What do the screens show for `OC(COc1cccc2ccccc12)CN1CCN(c2ccccc2Cl)CC1` (stereo not given)?
hERG rescue: -11; KCNQ1 inh: inactive; KCNQ1 act: inactive; KCNK9 block: inactive; KCNK3 inh: inactive

Results for O=C(Oc1ccc2c(c1)O/C(=C\c1ccncc1)C2=O)c1cccs1 ?
hERG rescue: -9; KCNQ1 inh: inactive; KCNQ1 act: inactive; KCNK9 block: inactive; KCNK3 inh: inactive
